# Data: ChEMBL document CHEMBL4196201, “Discovery of N-(4-{[5-Fluoro-7-(2-methoxyethoxy)quinazolin-4-yl]amino}phenyl)-2-[4-(propan-2-yl)-1 H-1,2,3-triazol-1-yl]acetamide (AZD3229), a Potent Pan-KIT Mutant Inhibitor for the Treatment of Gastrointestinal Stromal Tumors” (J Med Chem, 2018)
# Activity calls are given as the source filed them. No cut-off for these calls is given here.
# Key:
# [1] = test system: Mus musculus; assay: Inhibition of Kit exon 11 deletion (557 to 558 residues) and D816H mutant (unknown origin) transfected in mouse BA/F3 cells allografted in CB17 SCID mouse assessed as reduction in AKT phosphorylation at 20 mg/kg, po administered as single dose measured after 8 hrs; format: functional, organism-based
# Procedure, shortened: (§1)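 A single 20 mg/kg p.o. dose was given to mice carrying exon 11 del/D816H Ba/F3 allografts. Tumor pKIT, pERK and pAKT were measured over a timecourse, with free compound cover tracked in the same study.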
# [2] = Cytotoxicity in mouse parental BA/F3 cells incubated for 72 hrs by MTS assay; format: cell-based, BaF3
# [3] = Protein binding in rat plasma assessed as unbound fraction level; format: ADME, cell-free
# [4] = target: Vascular endothelial growth factor receptor 2 (Homo sapiens) (UniProt P35968)
# [5] = test system: Mast/stem cell growth factor receptor Kit (Homo sapiens), P10721 [V560D,D816H]
# [6] = test system: BaF3; assay: Antitumor activity against mouse BA/F3 cells expressing Kit exon 11 deletion (557 to 558 residues) and D816H mutant (unknown origin) allografted in CB17 SCID mouse assessed as tumor regression at 2 mg/kg, po bid measured on last day of dosing; format: functional
# Procedure, shortened: (§2)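 Ba/F3 cells bearing the KIT exon 11 del/D816H or exon 11 del/V654A mutation were grown as allografts in mice. Compounds were given p.o. once (QD) or twice daily (BD), and vehicle was given BD p.o. Tumor growth inhibition and regression (%) were taken on the last day of dosing. p-values were calculated relative to vehicle.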
# [7] = Oral bioavailability in dog at […]; format: ADME, organism-based, Canis lupus familiaris; details: in vivo
# [8] = Efflux ratio in human Caco2 cells at 10 uM at pH 6.5; details: Caco-2, pH 6.5
# [9] = Protein binding in human plasma assessed as unbound fraction level; format: ADME, cell-free
# [10] = Oral bioavailability in Han Wistar rat at […]; format: ADME, organism-based; details: in vivo
# [11] = test system: BaF3; assay: Antitumor activity against mouse BA/F3 cells expressing Kit exon 11 deletion (557 to 558 residues) and D816H mutant (unknown origin) allografted in CB17 SCID mouse assessed as inhibition of tumor growth at 2 mg/kg, po bid measured on last day of dosing; format: functional; details: read-out: TGI; procedure, shortened: as §2
# [12] = test system: Mus musculus; assay: Inhibition of Kit exon 11 deletion (557 to 558 residues) and D816H mutant (unknown origin) transfected in mouse BA/F3 cells allografted in CB17 SCID mouse assessed as reduction in AKT phosphorylation at 20 mg/kg, po administered as single dose measured after 24 hrs; format: functional, organism-based; procedure, shortened: as §1
# [13] = test system: Mus musculus; assay: Inhibition of Kit exon 11 deletion (557 to 558 residues) and D816H mutant (unknown origin) transfected in mouse BA/F3 cells allografted in CB17 SCID mouse assessed as reduction in ERK phosphorylation at 20 mg/kg, po administered as single dose measured after 24 hrs; format: functional, organism-based; procedure, shortened: as §1
# [14] = target: Mast/stem cell growth factor receptor Kit (Homo sapiens) (UniProt P10721)
# [15] = test system: BaF3; assay: Antitumor activity against mouse BA/F3 cells expressing Kit exon 11 deletion (557 to 558 residues) and V654 mutant (unknown origin) allografted in CB17 SCID mouse assessed as tumor regression at 2 mg/kg, po bid measured on last day of dosing; format: functional; procedure, shortened: as §2
# [16] = Intrinsic clearance in rat hepatocytes assessed per million cells; format: ADME, cell-based, Hepatocyte; details: read-out: CLH
# [17] = Volume of distribution at steady state in Han Wistar rat at 1 umol/kg, iv; format: ADME, organism-based; details: in vivo, read-out: Vdss
# Procedure, shortened: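 Han Wistar rat PK study using an iv dose of 1 μMol/kg and an oral dose of 2.1 μMol/kg. Clearance, Vdss, t1/2 and F% were derived.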
# [18] = test system: BaF3; assay: Antitumor activity against mouse BA/F3 cells expressing Kit exon 11 deletion (557 to 558 residues) and V654 mutant (unknown origin) allografted in CB17 SCID mouse assessed as tumor regression at 20 mg/kg, po bid measured on last day of dosing; format: functional; procedure, shortened: as §2
# [19] = test system: Mast/stem cell growth factor receptor Kit (Homo sapiens), P10721 [UNDEFINED MUTATION]
# [20] = test system: BaF3; assay: Antitumor activity against mouse BA/F3 cells expressing Kit exon 11 deletion (557 to 558 residues) and V654 mutant (unknown origin) allografted in CB17 SCID mouse assessed as inhibition of tumor growth at 2 mg/kg, po bid measured on last day of dosing; format: functional; details: read-out: TGI; procedure, shortened: as §2
# [21] = target: Mast/stem cell growth factor receptor Kit (Homo sapiens) (UniProt P10721); remark: listed apart in the source
# [22] = test system: Mast/stem cell growth factor receptor Kit (Homo sapiens), P10721 [UNDEFINED MUTATION]; remark: listed apart in the source
# [23] = Protein binding in dog plasma assessed as unbound fraction level; format: ADME, cell-free, Canis lupus familiaris
# [24] = test system: Mus musculus; assay: Inhibition of Kit exon 11 deletion (557 to 558 residues) and D816H mutant phosphorylation (unknown origin) transfected in mouse BA/F3 cells allografted in CB17 SCID mouse at 20 mg/kg, po administered as single dose measured after 24 hrs; format: functional, organism-based; procedure, shortened: as §1
# [25] = test system: Mast/stem cell growth factor receptor Kit (Homo sapiens), P10721 [UNDEFINED MUTATION]; remark: listed apart in the source
# [26] = test system: Mast/stem cell growth factor receptor Kit (Homo sapiens), P10721 [UNDEFINED MUTATION]; remark: listed apart in the source
# [27] = test system: Mus musculus; assay: Inhibition of Kit exon 11 deletion (557 to 558 residues) and D816H mutant (unknown origin) transfected in mouse BA/F3 cells allografted in CB17 SCID mouse assessed as reduction in ERK phosphorylation at 20 mg/kg, po administered as single dose measured after 8 hrs; format: functional, organism-based; procedure, shortened: as §1
# [28] = test system: BaF3; assay: Antitumor activity against mouse BA/F3 cells expressing Kit exon 11 deletion (557 to 558 residues) and D816H mutant (unknown origin) allografted in CB17 SCID mouse assessed as tumor regression at 20 mg/kg, po bid measured on last day of dosing; format: functional; procedure, shortened: as §2
# [29] = Oral bioavailability in CD1 mouse at 21 umol/kg; format: ADME, organism-based; details: in vivo
# Procedure, shortened: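 PK was run in CD1 mice with an iv dose of 10 μMol/kg and an oral dose of 21 μMol/kg. Cl, Vdss, t1/2 and F% were derived.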
# [30] = test system: BaF3; assay: Antitumor activity against mouse BA/F3 cells expressing Kit exon 11 deletion (557 to 558 residues) and V654 mutant (unknown origin) allografted in CB17 SCID mouse assessed as inhibition of tumor growth at 20 mg/kg, po bid measured on last day of dosing; format: functional; details: read-out: TGI; procedure, shortened: as §2
# [31] = target: Voltage-gated inwardly rectifying potassium channel KCNH2 (Homo sapiens, UniProt Q12809); assay: Inhibition of human ERG
# [32] = test system: Mus musculus; assay: Inhibition of Kit exon 11 deletion (557 to 558 residues) and D816H mutant phosphorylation (unknown origin) transfected in mouse BA/F3 cells allografted in CB17 SCID mouse at 20 mg/kg, po administered as single dose measured after 8 hrs; format: functional, organism-based; procedure, shortened: as §1
# Chain of Mast/stem cell growth factor receptor Kit (Homo sapiens), P10721 [UNDEFINED MUTATION] (P10721 whole entry, looked up, stated change not applied, the tested form may be a part): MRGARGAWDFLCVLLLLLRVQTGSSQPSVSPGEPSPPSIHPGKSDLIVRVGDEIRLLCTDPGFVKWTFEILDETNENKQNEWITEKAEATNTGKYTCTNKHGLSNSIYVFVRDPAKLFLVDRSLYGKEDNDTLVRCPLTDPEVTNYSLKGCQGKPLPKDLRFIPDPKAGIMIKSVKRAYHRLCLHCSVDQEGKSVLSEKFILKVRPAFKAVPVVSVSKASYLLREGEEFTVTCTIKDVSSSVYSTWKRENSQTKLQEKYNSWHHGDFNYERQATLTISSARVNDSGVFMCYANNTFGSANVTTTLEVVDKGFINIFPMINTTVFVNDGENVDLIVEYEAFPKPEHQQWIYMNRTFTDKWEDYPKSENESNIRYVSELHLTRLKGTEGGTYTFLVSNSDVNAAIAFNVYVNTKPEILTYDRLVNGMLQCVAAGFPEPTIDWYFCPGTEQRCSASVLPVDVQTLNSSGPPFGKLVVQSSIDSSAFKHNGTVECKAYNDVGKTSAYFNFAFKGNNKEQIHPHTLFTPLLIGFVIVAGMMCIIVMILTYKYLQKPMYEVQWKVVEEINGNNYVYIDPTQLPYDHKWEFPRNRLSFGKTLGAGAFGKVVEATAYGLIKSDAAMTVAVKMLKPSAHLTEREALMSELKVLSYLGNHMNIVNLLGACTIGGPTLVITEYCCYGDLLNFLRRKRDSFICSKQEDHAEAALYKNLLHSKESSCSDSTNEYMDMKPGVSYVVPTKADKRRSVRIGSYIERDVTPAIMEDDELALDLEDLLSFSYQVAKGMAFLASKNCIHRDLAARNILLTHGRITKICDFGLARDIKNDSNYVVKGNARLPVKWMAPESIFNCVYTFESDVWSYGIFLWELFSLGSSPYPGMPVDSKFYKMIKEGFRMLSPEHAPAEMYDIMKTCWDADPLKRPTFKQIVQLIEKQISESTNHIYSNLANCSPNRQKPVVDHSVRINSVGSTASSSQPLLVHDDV
# Chain of Mast/stem cell growth factor receptor Kit (Homo sapiens) (P10721 whole entry, the tested form may be a part): as the sequence (P10721 whole entry, looked up, stated change not applied, the tested form may be a part) above
# Chain of Vascular endothelial growth factor receptor 2 (Homo sapiens) (P35968 whole entry): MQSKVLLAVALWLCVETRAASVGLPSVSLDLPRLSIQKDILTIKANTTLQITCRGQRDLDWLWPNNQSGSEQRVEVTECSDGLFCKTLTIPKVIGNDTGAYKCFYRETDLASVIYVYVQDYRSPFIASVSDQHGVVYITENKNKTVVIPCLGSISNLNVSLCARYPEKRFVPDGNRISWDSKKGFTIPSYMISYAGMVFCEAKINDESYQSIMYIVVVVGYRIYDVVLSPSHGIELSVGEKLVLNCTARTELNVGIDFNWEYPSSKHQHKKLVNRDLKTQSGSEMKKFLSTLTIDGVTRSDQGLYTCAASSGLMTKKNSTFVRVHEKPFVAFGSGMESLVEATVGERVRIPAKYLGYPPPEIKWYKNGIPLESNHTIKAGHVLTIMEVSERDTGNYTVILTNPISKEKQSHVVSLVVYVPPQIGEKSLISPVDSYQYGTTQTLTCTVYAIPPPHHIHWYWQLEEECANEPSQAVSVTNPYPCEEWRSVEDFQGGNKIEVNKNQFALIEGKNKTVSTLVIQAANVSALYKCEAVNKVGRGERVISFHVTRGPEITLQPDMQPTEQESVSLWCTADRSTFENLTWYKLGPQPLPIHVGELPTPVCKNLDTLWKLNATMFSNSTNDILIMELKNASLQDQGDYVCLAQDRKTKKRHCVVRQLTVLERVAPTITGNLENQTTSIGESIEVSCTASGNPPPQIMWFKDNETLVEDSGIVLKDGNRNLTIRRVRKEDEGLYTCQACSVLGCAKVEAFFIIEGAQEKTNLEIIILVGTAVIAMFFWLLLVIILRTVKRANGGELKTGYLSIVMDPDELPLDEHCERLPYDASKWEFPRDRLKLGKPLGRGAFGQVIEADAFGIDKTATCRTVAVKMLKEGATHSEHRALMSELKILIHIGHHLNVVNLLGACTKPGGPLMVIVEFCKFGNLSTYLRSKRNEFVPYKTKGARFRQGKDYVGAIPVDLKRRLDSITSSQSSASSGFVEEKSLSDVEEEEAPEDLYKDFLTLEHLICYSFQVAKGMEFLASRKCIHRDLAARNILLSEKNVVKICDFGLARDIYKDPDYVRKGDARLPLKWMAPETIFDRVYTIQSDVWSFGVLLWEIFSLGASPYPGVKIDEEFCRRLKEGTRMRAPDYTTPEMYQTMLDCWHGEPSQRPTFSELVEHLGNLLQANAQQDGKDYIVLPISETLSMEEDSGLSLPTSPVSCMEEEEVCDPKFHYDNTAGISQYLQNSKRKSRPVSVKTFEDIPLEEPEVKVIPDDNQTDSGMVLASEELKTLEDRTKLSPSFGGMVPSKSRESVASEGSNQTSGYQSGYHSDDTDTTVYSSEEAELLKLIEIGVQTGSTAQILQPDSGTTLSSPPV
# Chain of Voltage-gated inwardly rectifying potassium channel KCNH2 (Q12809 whole entry, the tested form may be a part): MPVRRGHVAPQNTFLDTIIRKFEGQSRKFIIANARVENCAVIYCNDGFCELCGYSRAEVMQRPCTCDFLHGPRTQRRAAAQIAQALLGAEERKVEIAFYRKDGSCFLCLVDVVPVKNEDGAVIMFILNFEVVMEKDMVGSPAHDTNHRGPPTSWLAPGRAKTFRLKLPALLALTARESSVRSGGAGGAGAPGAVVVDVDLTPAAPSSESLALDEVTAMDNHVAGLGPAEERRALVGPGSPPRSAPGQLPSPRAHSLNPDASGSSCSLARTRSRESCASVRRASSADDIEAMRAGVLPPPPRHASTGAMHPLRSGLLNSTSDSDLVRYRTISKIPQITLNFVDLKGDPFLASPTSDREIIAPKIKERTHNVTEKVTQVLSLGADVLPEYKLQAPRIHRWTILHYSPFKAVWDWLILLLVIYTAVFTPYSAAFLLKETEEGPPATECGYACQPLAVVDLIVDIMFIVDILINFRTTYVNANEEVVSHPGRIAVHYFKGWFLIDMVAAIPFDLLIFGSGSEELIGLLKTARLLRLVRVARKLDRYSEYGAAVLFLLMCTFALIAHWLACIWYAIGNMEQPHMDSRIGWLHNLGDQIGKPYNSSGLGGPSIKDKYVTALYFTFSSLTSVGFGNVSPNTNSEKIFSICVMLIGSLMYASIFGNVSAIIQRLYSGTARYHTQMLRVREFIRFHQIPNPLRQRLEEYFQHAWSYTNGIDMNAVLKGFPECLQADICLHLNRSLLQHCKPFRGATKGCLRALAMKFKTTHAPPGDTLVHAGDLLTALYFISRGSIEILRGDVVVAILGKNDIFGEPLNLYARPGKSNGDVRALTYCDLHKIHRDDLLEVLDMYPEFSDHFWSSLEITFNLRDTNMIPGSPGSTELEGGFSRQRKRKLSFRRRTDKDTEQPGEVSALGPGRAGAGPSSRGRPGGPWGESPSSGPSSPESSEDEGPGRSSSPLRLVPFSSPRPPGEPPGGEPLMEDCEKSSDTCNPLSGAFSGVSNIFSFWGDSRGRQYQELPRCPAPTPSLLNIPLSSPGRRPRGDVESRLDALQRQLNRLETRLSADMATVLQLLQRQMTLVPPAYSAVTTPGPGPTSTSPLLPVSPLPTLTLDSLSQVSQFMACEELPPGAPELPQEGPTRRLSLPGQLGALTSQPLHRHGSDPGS
# Chain of Mast/stem cell growth factor receptor Kit (Homo sapiens), P10721 [V560D,D816H] (P10721 whole entry V560D/D816H, the tested form may be a part): as the sequence (P10721 whole entry, looked up, stated change not applied, the tested form may be a part) above, with V560D, D816H counted along it
smiles,measurement,setting,value
COCCOc1cc(F)c2c(Nc3ccc(NC(=O)Cn4cc(C(C)C)nn4)cc3)ncnc2c1,inhibition,[1],Active
same,GI50 at 72 h,[2],> 10000 nM
same,fraction unbound,[3],0.022
same,GI50,[4],1380 nM
same,GI50,[5],18 nM
same,Activity,[6],0%
same,bioavailability,[7],69%
same,efflux ratio at 10 µM,[8],2.6
same,fraction unbound,[9],0.035
same,bioavailability,[10],79%
same,inhibition in vivo at 2 mg/kg,[11],5%
same,inhibition,[12],Active
same,inhibition,[13],Active
same,GI50,[14],1 nM
same,Activity,[15],44%
same,hepatocyte CLint,[16],17 µL/min/1e6 cells
same,Vd,[17],0.6 L/kg
same,Activity,[18],85%
same,GI50,[19],9 nM
same,inhibition in vivo at 2 mg/kg,[20],> 100%
same,GI50,[21],51 nM
same,GI50,[22],3 nM
same,fraction unbound,[23],0.068
same,inhibition,[24],Active
same,GI50,[25],3 nM
same,GI50,[26],3 nM
same,inhibition,[27],Active
same,Activity,[28],75%
same,bioavailability,[29],100%
same,inhibition in vivo at 20 mg/kg,[30],> 100%
same,IC50,[31],> 33300 nM
same,inhibition,[32],Active
